Measurements as given in ChEMBL document CHEMBL5532699, “Design, docking optimization, and evaluation of biotin-PEG4-1,8-naphthalimide as a potent and safe antitumor agent with dual targeting of ferroptosis and DNA” (RSC Med Chem, 2024).
Calls of active or inactive are those of the source. The rule behind the calls is not given here.

Columns and labels:
[1] = Toxicity in nude mouse xenografted with human MGC-803 cells assessed as pathological changes in lungs at 12 to 48 mg/kg, ip administered once every two days for 21 days by H and E staining based analysis; assay type: organism-based; settings: in vivo, 504 h, dose 12-48 mg/kg, time 21 day
Outline: (§1)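 Nude mice carrying s.c. xenografts (1×10^6 cells, right flank) randomized at 60–80 mm³ (n = 6), dosed i.p. every 2 days in 5% v/v DMSO/saline. Major organs examined by H&E staining at 200× magnification.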

[2] = test system: MGC-803; assay: Induction of apoptosis in human MGC-803 cells; assay type: functional, cell-based
[3] = test system: MGC-803; assay: Induction of cell cycle arrest at S phase in human MGC-803 cells assessed as decrease in CDK2 protein expression level at 25 to 50 uM incubated for 24 hrs by Western blot analysis; assay type: functional, cell-based; settings: dose 25-50 µM
Outline: (§2)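 MGC-803 cells treated 25 or 50 μM for 24 h, lysed in ice-cold 1% SDS/Tris-HCl pH 7.5 buffer with EDTA, NaCl and protease inhibitors, spun 12,000g 18 min. Protein quantified by BCA; 40–50 μg resolved on 10% SDS-PAGE, transferred to PVDF, milk-blocked 2 h, primary antibody overnight, HRP secondary 1 h at RT. ECL detection with densitometry.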

[4] = test system: MGC-803; assay: Antitumor activity against human MGC-803 cells xenografted in nude mouse assessed as tumor inhibition ratio at 48 mg/kg, ip administered once every two days for 21 days relative to control; assay type: functional; settings: MGC-803, 504 h, time 21 day
Outline: (§3)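 1×10^6 tumor cells injected s.c. into the right flank of nude mice. At mean tumor volume 60–80 mm³, animals randomized to vehicle or treatment groups (n = 6). Compound in 5% v/v DMSO/saline given i.p. every 2 days. Tumor size and weight recorded; volume = lw²/2 from length and width. Body weight tracked as the systemic toxicity index.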

[5] = test system: MGC-803; assay: Effect on FACL4 protein expression in human MGC-803 cells at 25 to 50 uM incubated for 24 hrs by Western blot analysis; assay type: functional, cell-based; settings: dose 25-50 µM; outline: as §2
[6] = Toxicity in nude mouse xenografted with human U-251 cells assessed as pathological changes in lung at 24 to 48 mg/kg, ip administered once every two days for 21 days by H and E staining based analysis; assay type: organism-based; settings: in vivo, 504 h, dose 24-48 mg/kg, time 21 day; outline: as §1
[7] = test system: U-251; assay: Antitumor activity against human U-251 cells xenografted in nude mouse assessed as tumor inhibition ratio at 48 mg/kg, ip administered once every two days for 21 days relative to control; assay type: functional; settings: U-251, 504 h, time 21 day; outline: as §3
[8] = test system: MGC-803; assay: Induction of cell cycle arrest in human MGC-803 cells assessed as accumulation of cells at G0/G1 phase at 50 uM incubated for 24 hrs by PI staining based flow cytometry (Rvb=59.09%); assay type: functional
[9] = test system: MGC-803; assay: Antitumor activity against human MGC-803 cells xenografted in nude mouse assessed as tumor inhibition ratio at 24 mg/kg, ip administered once every two days for 21 days relative to control; assay type: functional; settings: MGC-803, 504 h, time 21 day; outline: as §3
[10] = test system: Supercoiled DNA; assay: Binding affinity to supercoiled circular pBR322 plasmid DNA (unknown origin) assessed as DNA intercalation by measuring migration in gel at 25 to 200 uM incubated for 4 hrs by PI and EtBr staining based gel electrophoresis; assay type: nucleic-acid assay; settings: dose 25-200 µM, in the assay text read “GelRed staining” for “PI and EtBr staining”
Outline: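 0.20 μg pBR322 DNA in relaxation buffer (10 mM Tris, 0.1 mM EDTA, 5 mM MgCl₂, 50 mM KCl, 0.01% BSA, pH 7.5), 20 μL, incubated 4 h at 37°C with or without compound at varied concentrations. Stopped with SDS/bromophenol blue/glycerol loading buffer, run on 0.8% agarose in TAE, stained with GelRed; supercoiled and linear forms scored.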

[11] = Toxicity in nude mouse xenografted with human MGC-803 cells assessed as pathological changes in liver at 12 to 48 mg/kg, ip administered once every two days for 21 days by H and E staining based analysis; assay type: organism-based; settings: in vivo, 504 h, dose 12-48 mg/kg, time 21 day; outline: as §1
[12] = test system: MGC-803; assay: Induction of cell cycle arrest in human MGC-803 cells assessed as accumulation of cells at S phase at 50 uM incubated for 24 hrs by PI staining based flow cytometry (Rvb=28.00%); assay type: functional
[13] = test system: MGC-803; assay: Induction of ferroptosis in human MGC-803 cells assessed as reduction of GPX4 protein expression level at 25 to 50 uM incubated for 24 hrs by Western blot analysis; assay type: functional, cell-based; settings: dose 25-50 µM; outline: as §2
[14] = test system: MGC-803; assay: Induction of ferroptosis in human MGC-803 cells assessed as accumulation of intracellular ROS level by measuring increase in red fluorescence intensity at 25 to 50 uM incubated for 24 hrs by DHE staining based confocal microscopic analysis; assay type: functional, cell-based; settings: dose 25-50 µM
[15] = test system: MGC-803; assay: Induction of cell cycle arrest in human MGC-803 cells assessed as accumulation of cells at G0/G1 phase at 25 uM incubated for 24 hrs by PI staining based flow cytometry (Rvb=59.09%); assay type: functional
[16] = test system: U-251; assay: Antitumor activity against human U-251 cells xenografted in nude mouse assessed as tumor inhibition ratio at 24 mg/kg, ip administered once every two days for 21 days relative to control; assay type: functional; settings: U-251, 504 h, time 21 day; outline: as §3
[17] = test system: MGC-803; assay: Inhibition of DNA synthesis in human MGC-803 cells at 25 to 50 uM incubated for 24 hrs by EdU staining based fluorescence microscopic analysis; assay type: functional, cell-based; settings: dose 25-50 µM
[18] = test system: MGC-803; assay: Induction of cell cycle arrest in human MGC-803 cells assessed as accumulation of cells at G0/G1 phase at 100 uM incubated for 24 hrs by PI staining based flow cytometry (Rvb=59.09%); assay type: functional
[19] = test system: MDA-MB-231; assay: Antiproliferative activity against human MDA-MB-231 cells incubated for 48 hrs by MTT assay; assay type: functional, cell-based; settings: MDA-MB-231, 48 h
Outline: (§4)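 Monolayer cells in DMEM with 10% FBS, penicillin and streptomycin, 37°C, 5% CO2. Exponentially growing cells were seeded in 96-well plates and exposed to compound for 48 h. MTT was then added for 4 h at 37°C. Medium was removed, formazan dissolved in DMSO, and OD read at 490 nm. Each plate had five replicate wells, and assays were repeated three times per line.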

[20] = test system: A549; assay: Antiproliferative activity against human A549 cells incubated for 48 hrs by MTT assay; assay type: functional, cell-based; settings: A549, 48 h; outline: as §4
[21] = test system: MGC-803; assay: Induction of cell cycle arrest in human MGC-803 cells assessed as accumulation of cells at S phase at 25 uM incubated for 24 hrs by PI staining based flow cytometry (Rvb=28.00%); assay type: functional
[22] = test system: MGC-803; assay: Induction of ferroptosis in human MGC-803 cells assessed as reduction in mitochondrial cristae at 5 uM incubated for 24 hrs by TEM analysis; assay type: functional, cell-based
Outline: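 Cell samples prefixed in 3% glutaraldehyde, postfixed in 1% osmium tetroxide, dehydrated through graded acetone (30–100%), embedded in Epon812, cut into 60–90 nm ultrathin sections on copper grids, stained with uranyl acetate 10–15 min and lead citrate 1–2 min at room temperature, examined by TEM.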

[23] = test system: MGC-803; assay: Antitumor activity against human MGC-803 cells xenografted in nude mouse assessed as tumor inhibition ratio at 12 mg/kg, ip administered once every two days for 21 days relative to control; assay type: functional; settings: MGC-803, 504 h, time 21 day; outline: as §3
[24] = test system: MGC-803; assay: Induction of cell cycle arrest at S phase in human MGC-803 cells assessed as increase in P21 protein expression level at 25 to 50 uM incubated for 24 hrs by Western blot analysis; assay type: functional, cell-based; settings: dose 25-50 µM; outline: as §2

**Q.** For `CN(C)CCN1C(=O)c2cccc3c(N4CCN(C(=O)CCOCCOCCOCCOCCNC(=O)CCCCC5SCC6NC(=O)NC65)CC4)ccc(c23)C1=O` (centres undefined), which Activity [1] is on record?
**A.** Non-Toxic

**Q.** And the Activity [2]?
**A.** inactive

**Q.** And the Activity [3]?
**A.** Active

**Q.** What about the inhibition in vivo at 48 mg/kg [4] of the same molecule?
**A.** 65.5%

**Q.** And the Activity [5]?
**A.** inactive

**Q.** And the Activity [6]?
**A.** Non-Toxic

**Q.** What about the inhibition in vivo at 48 mg/kg [7] of the same molecule?
**A.** 76.2%

**Q.** And the Activity [8]?
**A.** 33.17%

**Q.** And the inhibition in vivo at 24 mg/kg [9]?
**A.** 39.6%

**Q.** And the Activity [10]?
**A.** Active

**Q.** What about the Activity [11] of the same molecule?
**A.** Non-Toxic

**Q.** And the Activity [12]?
**A.** 40.58%

**Q.** And the Activity [13]?
**A.** Active

**Q.** What about the Activity [14] of the same molecule?
**A.** Active

**Q.** And the Activity [15]?
**A.** 53.99%

**Q.** And the inhibition in vivo at 24 mg/kg [16]?
**A.** 74.8%

**Q.** What about the inhibition [17] of the same molecule?
**A.** Active

**Q.** And the Activity [18]?
**A.** 39.71%

**Q.** And the IC50 [19]?
**A.** > 50 µM

**Q.** And the IC50 [20]?
**A.** > 50 µM

**Q.** And the Activity [21]?
**A.** 22.7%

**Q.** And the Activity [22]?
**A.** Active

**Q.** And the inhibition in vivo at 12 mg/kg [23]?
**A.** 29.6%

**Q.** What about the Activity [24] of the same molecule?
**A.** Active
